TRPC4 agonist – TRPC4 (mouse) channel activation | B-score at 10 µM | Q9QUQ5 | HEK293 TRPC4beta/mu-opioid, Fluo4 calcium fluorescence; active compounds read high | actives 0.49% (n = 310,000) | AID 2237;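 active = B-score above 5 SD of library B-scores, and initial fluorescence ratio not above library mean plus 5 SD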;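 also: positive B-score marks a calcium rise read as TRPC4 activation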
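Material: TRPC4beta and mu-opioid receptor HEK293 stable cells | Incubation: 45 min room-temperature Fluo4 loading, 110 s read | Detection: Kinetic Fluo4 calcium fluorescence | Measure: Integrated baseline-normalised fluorescence ratio, converted to per-well B score | Benchmarks: Low control buffer alone, high control maximal DAMGO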
TRPC6 inhibitor – blocks the mouse TRPC6 cation channel | HEK293-TRPC6, membrane potential dye, ACh-evoked depolarization; active compounds read low | AID 2553 | B-score at 10 µM | Q61143 | actives 1.1% (n = 310,000);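 active = B-score under library mean minus 3 SD, initial fluorescence not abnormally high, positive integrated signal ratio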;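 also: B-score derived from integrated fluorescence ratio over the kinetic read; more negative B-score means stronger inhibition of depolarization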
Target sequence (Q61143 whole entry, looked up): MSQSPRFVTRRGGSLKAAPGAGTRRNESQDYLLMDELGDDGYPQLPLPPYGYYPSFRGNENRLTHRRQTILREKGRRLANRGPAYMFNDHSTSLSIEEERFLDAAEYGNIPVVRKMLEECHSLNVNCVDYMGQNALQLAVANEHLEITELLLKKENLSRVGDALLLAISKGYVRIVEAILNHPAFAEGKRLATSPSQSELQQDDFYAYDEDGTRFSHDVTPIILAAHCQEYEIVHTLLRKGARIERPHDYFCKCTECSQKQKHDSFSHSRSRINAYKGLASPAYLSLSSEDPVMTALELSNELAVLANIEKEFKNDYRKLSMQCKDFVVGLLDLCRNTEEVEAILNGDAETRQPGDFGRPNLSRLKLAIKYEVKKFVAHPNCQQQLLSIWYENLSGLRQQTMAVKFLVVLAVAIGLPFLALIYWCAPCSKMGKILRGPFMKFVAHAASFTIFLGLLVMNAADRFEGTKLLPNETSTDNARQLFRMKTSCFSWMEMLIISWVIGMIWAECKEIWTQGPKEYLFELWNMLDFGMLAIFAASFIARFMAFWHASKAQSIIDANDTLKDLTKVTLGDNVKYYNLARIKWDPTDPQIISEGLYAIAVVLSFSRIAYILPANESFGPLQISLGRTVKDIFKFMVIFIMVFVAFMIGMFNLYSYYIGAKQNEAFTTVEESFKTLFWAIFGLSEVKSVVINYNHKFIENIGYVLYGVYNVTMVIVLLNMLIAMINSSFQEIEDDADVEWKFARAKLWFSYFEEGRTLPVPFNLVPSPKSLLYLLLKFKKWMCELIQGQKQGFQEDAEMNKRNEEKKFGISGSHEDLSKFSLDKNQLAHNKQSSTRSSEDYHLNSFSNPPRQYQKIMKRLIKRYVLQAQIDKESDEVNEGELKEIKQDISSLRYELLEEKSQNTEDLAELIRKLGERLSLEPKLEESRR
TRPC4 PAM – TRPC4 (mouse) allosteric potentiation; actives 0.42% (n = 310,000); Q9QUQ5; HEK293 TRPC4beta/mu-opioid, DAMGO EC20, Fluo-4 Ca2+ flux; active compounds read high; B-score at 10 µM;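 active = B-score of calcium response area above 5 SD of library B-scores, with initial fluorescence ratio within 5 SD of library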;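 also: B-score of integrated fluorescence ratio over time as area under calcium response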
Kir21 inh – Kir2.1 (mouse) channel inhibition. AID 1672. actives 0.85% (n = 310,000). P35561. B-score at 10 µM. HEK293-Kir2.1, FluxOR thallium flux fluorescence; active compounds read low;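 active = fluorescence ratio B-score at or below minus 3 SD of library scores, with starting-brightness B-score within 2 SD, cut at about -4.2 in these data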;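 also: channel flux triggered by added potassium and thallium sulfate stimulus; B-score of peak minus minimum fluorescence over baseline after thallium stimulus; more negative B-score means stronger Kir2.1 block with less thallium influx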
TRPC4 inh – TRPC4 (mouse) channel inhibition; Q9QUQ5; HEK293 TRPC4beta/mu-opioid, DAMGO-evoked Fluo4 calcium flux; active compounds read low; B-score at 10 µM; actives 0.39% (n = 300,000); AID 2247;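 active = B-score over 3 SD under the library average, no early fluorescence shift, positive overall ratio signal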
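Assay system: HEK293 cells with stable TRPC4beta plus mu-opioid receptor expression. Dosing: single dose. Measured by: Fluo4 Ca2+ flux fluorescence. Also added: DAMGO in two steps, submaximal then maximal. Read-out: B score from integrated Fluo4 fluorescence ratio.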
TRPC6 act – activates the mouse TRPC6 cation channel; actives 0.13% (n = 310,000); B-score at 10 µM; AID 2550; Q61143; HEK293-TRPC6 membrane potential dye fluorescence; active compounds read high;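 active = B-score of the integrated fluorescence ratio above library mean plus 3 SD, and starting fluorescence ratio within library mean plus 5 SD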;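 also: higher score means more depolarization so channel activation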
* marks the source's active call; other numbers are inactive results; i = inactive; . = no result shown. Shown are actives, neighbours in structure and some others; about 2.9% of the full set was active somewhere.

SMILES | TRPC4 agonist | TRPC6 inhibitor | TRPC4 PAM | Kir21 inh | TRPC4 inh | TRPC6 act
COc1cccc(CNCc2ccccn2)c1OC | 63* | i | i | -2.3 | -6* | i
CN(C)C(CNC(=O)/C=C/c1cccc(Cl)c1)c1ccccc1 (configuration not stated) | 199* | i | i | -0.64 | i | i
Cc1nc(C(F)(F)F)nc(Nc2ccc(N=Nc3ccccc3)cc2)c1C#N | i | i | i | -0.53 | i | i
Cc1ccc(Cl)cc1N1CCN(C(=O)C2(S(=O)(=O)c3ccc(Cl)cc3)CC2)CC1 | i | i | i | 1.3 | i | i
Cc1ccc(S(=O)(=O)c2cnc(-c3ccccc3)nc2N2CCN(C)CC2)cc1 | i | i | i | 0.14 | -6* | i
CCN1CCN(CC(=O)c2ccc(OC)cc2)CC1 | i | i | i | 3.2 | i | i
Cc1ccc(C)c(NS(=O)(=O)c2cc(C(=O)N3CCCC3)ccc2Cl)c1 | i | i | i | 0.45 | i | i
Cc1ccc(NC(=O)CCc2nnc3ccc(N4CCC(C)CC4)nn23)nc1 | i | i | i | 0.79 | i | i
Nc1c2c(nc3ccc(Br)cc13)N(Cc1ccccc1)CC2 | i | i | i | -0.64 | i | i
CCn1c(=O)c2cc(C(=O)N(C)c3ccc(OC)cc3OC)sc2c2ccccc21 | i | i | i | 0.69 | i | i
COCCCNCCCCOc1ccc(Br)cc1Cl | i | i | i | -6.8* | i | i
CCCCN(CC)CCNC(=O)c1cc2c(=O)n(C)c3ccccc3c2n1C | 67* | i | 14* | -1.2 | i | i
Cc1nn(Cc2ccc(F)cc2Cl)c(C)c1[N+](=O)[O-] | i | i | i | -2.5 | i | i
CCNS(=O)(=O)c1ccc(Br)c(OC)c1 | i | i | i | 1.2 | -6* | i
CC1(C)CC2CC(C)(CN2C(=O)COC(=O)c2n[nH]c(=O)c3ccccc23)C1 (configuration not stated) | i | i | 11* | -0.49 | i | i
Cc1ccc(C)c(S(=O)(=O)N2CCN(C(=O)CCc3nc4ccccc4c(=O)[nH]3)CC2)c1 | 194* | i | i | 0.34 | i | i
OCC(Cc1ccccc1)NCc1ccccc1C(F)(F)F (configuration not stated) | i | i | i | -0.78 | -6* | i
C=CCn1cnc2scc(-c3ccc(CC)cc3)c2c1=O | i | i | i | 0.04 | -6* | i
CC1(C)CC(=O)CC2(C1)NCC(c1ccccc1)c1c2[nH]c2ccccc12 (configuration not stated) | i | i | i | -0.73 | i | i
Cc1cc(C)c2oc(C(=O)NC3CCS(=O)(=O)C3)cc(=O)c2c1 (configuration not stated) | i | i | i | -0.06 | i | i
COc1ccc(CC(=O)Nc2c(C(=O)N3CCN(c4ccccc4OC)CC3)oc3ccccc23)cc1OC | i | i | i | 1.4 | i | i
COc1cc(NC(C)CCCN)c2ncccc2c1Oc1ccccc1 (configuration not stated) | 83* | i | i | -2.4 | i | i
CC1CCC(C(=O)c2c(O)c3ccccc3oc2=O)CC1 (configuration not stated) | 44* | i | i | -2.8 | i | i
CN1CCN(c2nc(-c3ccc(Cl)c(Cl)c3)nc3ccccc23)CC1 | i | i | i | 1.4 | i | i
CNS(=O)(=O)c1ccc(NC(=O)c2ccccn2)cc1 | i | i | i | -0.14 | i | i
SMILES | TRPC4 agonist | TRPC6 inhibitor | TRPC4 PAM | Kir21 inh | TRPC4 inh | TRPC6 act
Cc1cc(C)c2nc(C)cc(N/N=C/c3ccc(O)cc3)c2c1 | i | i | i | -10* | -6* | i
NS(=O)(=O)c1ccc(CCNC(=O)CNC(=O)Cc2cccc3ccccc23)cc1 | i | i | i | -0.23 | i | i
O=C(CSc1ncccc1C(=O)O)Nc1ccc2c(c1)OCCO2 | i | i | i | -0.01 | i | i
Cc1cc(C)n(-c2cc(Cl)cc(Cl)c2)c(=O)c1C#N | i | i | i | -0.14 | i | i
COc1ccc(C(=O)CSc2nc3ncccc3[nH]2)cc1OC | i | i | i | 1.5 | i | i
Cc1ccc(CNC(=O)C(c2ccccc2)c2ccccc2)cc1 | i | i | i | -0.78 | i | i
O=C(CSc1c2c(nc3cc(Cl)ccc13)CCCC2)NCCCN1CCOCC1 | i | i | i | -1.7 | i | i
O=C(/C=C/c1cccc(F)c1)NC1CCN(Cc2ccccc2)CC1 | i | i | i | -4.7* | i | i
CCCCN(CC)CCCNC(=O)c1cn(C)c2ccc(S(=O)(=O)N(C)C3CCCCC3)cc2c1=O | i | i | 12* | -0.41 | i | i
COC(CN(C)C(=O)c1ccc2c(c1)NC(=O)c1ccccc1S2)OC | i | i | i | 1.4 | i | i
CC1(c2ccc(OC(F)F)cc2)NC(=O)N(CC(=O)Nc2ccc(OC(F)F)cc2)C1=O (configuration not stated) | 54* | i | i | -1.2 | i | i
CN(CCc1ccccc1)C(=O)c1cc(COc2ccc(F)cc2Cl)on1 | i | i | i | -0.71 | i | i
CCc1ccc(C2C(C#N)=C(N)C(C#N)(C#N)C3=CCC(C(C)(C)C)CC32)cc1 (configuration not stated) | i | i | i | -6.6* | i | i
NC(=O)COC(=O)c1cc(-c2cccs2)nn1-c1ccccc1 | i | i | i | -0.12 | . | i
CCOc1cc(C(=O)NC2CCCCCCC2)cc(OCC)c1OCC | i | i | i | 1.7 | i | i
CN(C)CCCNC(=O)c1ccccn1 | i | i | i | -0.1 | i | i
Cc1cc(=O)oc2cc(N3C(=O)CC(Cc4ccccc4)C3=O)ccc12 (configuration not stated) | i | i | 13* | -2.6 | i | i
N#C/C(=C\c1cccc(Br)c1)C(=O)N1CCCCC1 | i | i | i | -6.9* | i | i
O=C1CNC(=S)N1C1CCCCCC1 | i | i | i | -5.6* | i | i
Cc1csc2c(N3CCN(C(=O)Nc4ccccc4)CC3)ncnc12 | 185* | i | i | 1.1 | i | i
COc1ccc(C(CNC(=O)CCNC(=O)c2ccc(Br)cc2)N2CCOCC2)cc1 (configuration not stated) | i | i | i | -0.62 | i | i
COc1ccc(CCNC(=O)CNCCc2ccc(F)cc2)cc1 | i | i | i | 0.12 | i | i

Compound activity: PubChem, Johns Hopkins Ion Channel Center
